# Bioassay records (PubChem BioAssay)
# RGS4 act = RGS4 potentiation or activation; HEK293 M3R/inducible RGS4, carbachol calcium flux Fluo4; stronger effect = lower value; B-score at 10 µM; 310,000 compounds, 0.92% hits;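 active means B-score of the integrated calcium signal more than 4 SD below the library mean, with starting fluorescence not abnormally high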;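 further: negative B-score means reduced calcium response which marks RGS4 activation or potentiation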
#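 System – HEK293 FlpIn-TREx cells, stable M3R, doxycycline-inducible RGS4 · Reagent – ECmax carbachol challenge · Times – compound preincubation 20 min at room temperature before agonist · Technique – Fluo4 fluorescence kinetic imaging of calcium · Measure – B score of integrated Fluo4 ratio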
# MrgX1 antagonist = antagonists of human MrgX1 receptor. AID 588676. 310,000 compounds, 1.3% hits. B-score at 10 µM. MRGX1-HEK293 calcium flux, Fluo-4, BAM8-22 antagonism; stronger effect = lower value;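 active means calcium-response B-score plate-corrected more than 3 library SD below zero, starting fluorescence within 5 deviations, no agonist response on first addition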;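 further: peak minus trough fluorescence over baseline after final BAM8-22 challenge near maximal dose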
# Target sequence (Q96LB2 whole entry, looked up): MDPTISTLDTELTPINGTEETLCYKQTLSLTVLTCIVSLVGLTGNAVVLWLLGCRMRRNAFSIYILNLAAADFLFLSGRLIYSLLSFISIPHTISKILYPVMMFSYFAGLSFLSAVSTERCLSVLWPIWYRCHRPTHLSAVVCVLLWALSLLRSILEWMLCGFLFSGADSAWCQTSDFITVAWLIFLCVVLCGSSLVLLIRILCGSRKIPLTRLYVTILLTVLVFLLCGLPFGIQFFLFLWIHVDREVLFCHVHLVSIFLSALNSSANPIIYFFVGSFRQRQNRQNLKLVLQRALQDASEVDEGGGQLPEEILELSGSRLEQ
# RGS4 block = human RGS4 inhibition | 310,000 compounds, 0.45% hits | HEK293 M3R/RGS4 inducible, Fluo-4 calcium flux; stronger effect = higher value; triggered by carbachol at its EC20 | B-score at 10 µM;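 active means B-score, a plate-corrected calcium signal, over three deviations above library mean, with baseline fluorescence within five deviations of library mean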;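 further: RGS4 expression induced by doxycycline in cells with stable M3 receptor; B-score is computed from the integrated fluorescence ratio over baseline after carbachol; higher B-score means a larger calcium signal and so more RGS4 inhibition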
# Target sequence (P49798 whole entry, looked up): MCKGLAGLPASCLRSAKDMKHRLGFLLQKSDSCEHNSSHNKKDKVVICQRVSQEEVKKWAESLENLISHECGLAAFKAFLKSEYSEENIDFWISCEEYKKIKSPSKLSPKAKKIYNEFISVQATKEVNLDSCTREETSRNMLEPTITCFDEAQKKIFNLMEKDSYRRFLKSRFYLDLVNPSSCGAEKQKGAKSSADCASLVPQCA
# MrgX1 agonist = agonists of human MrgX1 receptor; 310,000 compounds, 0.44% hits; B-score at 10 µM; MrgX1-HEK293 cells, Fluo-4 calcium fluorescence, agonist mode; stronger effect = higher value; AID 588627; Q96LB2;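 active means calcium response B-score plate-corrected fluorescence ratio at least 3 library SD, with starting fluorescence B-score inside 5 SD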
#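 Assay system: stable human MrgX1 HEK293 cell line. Quantity: 15,000 cells per well. Schedule: cells plated overnight, dye loaded 0.5 h 37 °C, 0.5 h room temperature. Detection: Fluo-4 NW calcium-flux fluorescence, kinetic read. Read-out basis: peak-minus-minimum fluorescence over baseline, converted to B scores. Control set: positive and negative control wells on each plate.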
# MrgX1 allo act = human MrgX1 positive allosteric modulation, primary screen | Q96LB2 | MrgX1-HEK293, Fluo-4 calcium flux, FDSS; stronger effect = higher value | B-score at 10 µM | 310,000 compounds, 0.63% hits | AID 588675;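 active means plate-corrected calcium response at least 3 library SD above typical, normal starting fluorescence, not activating the receptor alone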;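 further: compound read alongside a low EC10 to EC30 dose of BAM8-22 agonist; peak minus trough fluorescence over baseline measured at the second addition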
# The depositor's hits bear a star; i = inactive; nt = no result shown. Shown are actives, neighbours in structure and some others; about 3.5% of the full set was active somewhere.
SMILES,RGS4 act,MrgX1 antagonist,RGS4 block,MrgX1 agonist,MrgX1 allo act
COc1ccc(CCN=C(N)NS(=O)(=O)c2ccc(C)c(C)c2)cc1OC,i,i,i,i,i
COc1ccc(OC)c(N(CC(=O)N2CCCC2)S(=O)(=O)c2ccc(C)cc2)c1,i,i,i,i,i
Cc1ccc(NC(=O)c2cc(C)no2)cc1,i,i,i,i,i
C#CCN(C#N)c1nc(NCC)nc(NC(C)C)n1,i,i,i,i,i
CCc1ccc([C@@H]2CC=C(C(=O)O)[C@H](c3ccccc3F)N2S(=O)(=O)c2ccc(C)cc2)cc1,nt,i,nt,i,6.82*
CCOc1ccc(C2C(C#N)=C(N)Oc3cc(O)ccc32)cc1OCC (centres undefined),i,i,i,i,i
COc1ccc(Cl)cc1-n1c(C)cc(C=O)c1C,i,i,i,i,7.77*
CCCCNC(=S)Nc1ccc([N+](=O)[O-])cc1,i,-5.55*,i,i,i
CC1(C)CC(=O)C(C=Nc2ccccc2Sc2ccccc2)=C(O)C1,-8.79*,i,i,i,i
CCCCn1c(-c2ccc([N+](=O)[O-])cc2)n[nH]c1=S,-10.2*,i,i,i,i
O=C(CO/N=C1\CCCc2nonc21)Nc1ccccc1Cl,i,i,i,i,13.6*
O=C(c1ccc2c(=O)n(Cc3ccccc3)c(=S)[nH]c2c1)N1CCCC1,i,i,i,i,i
Cc1ccsc1CN(C)CC(=O)Nc1ccc([N+](=O)[O-])cc1Cl,-8.5*,i,i,i,i
FC(F)(F)c1cccc(Oc2cc(C(F)(F)F)nc(-c3ccccn3)n2)c1,i,i,i,i,i
CCCn1c(O)c(N=Nc2ccc3ccccc3n2)c2ccccc21,i,-4.79*,i,i,i
CC(C)OC(=O)c1cc(NC(=S)Nc2ccc([N+](=O)[O-])cc2)cc(C(=O)OC(C)C)c1,i,-6.65*,i,i,i
CCN1CCN(CCNC(=O)c2ccc(/C=C3/Sc4ccccc4N(Cc4cccc(Cl)c4)C3=O)cc2)CC1,-9.9*,i,i,i,i
Cc1cc(N=Nc2c(O)c3ccccc3[nH]c2=O)ccc1N=Nc1ccc(C(=O)N(C)C)cc1,-7.82*,nt,i,nt,nt
COc1ccc(-n2c(-c3ccc(Br)cc3)c[n+]3c2CCC3)cc1,-7.21*,i,i,i,i
COc1ccccc1Cn1c(=S)[nH]c2ccc(Br)cc2c1=O,i,i,i,i,i
O=c1[nH]c2ccccc2n1CCCSc1cnc2ccccc2n1,i,i,i,i,i
Cc1sc2ccccc2[n+]1CC(=O)c1ccccc1,i,i,i,i,i
CCOc1cc(N)c(Cl)cc1C(=O)NCC1CN(Cc2ccc(F)cc2)CCO1 (centres undefined),i,-8.62*,i,i,i
COc1ccccc1CN(C)C(=O)c1cc(-c2cccs2)nc2ccccc12,-8.58*,i,i,i,i
CCN1CCN(c2nn3c(=O)c4ccccc4nc3c3ccccc23)CC1,-8.6*,i,i,i,i
SMILES,RGS4 act,MrgX1 antagonist,RGS4 block,MrgX1 agonist,MrgX1 allo act
O=C(NCCc1ccccc1)c1cccc(N2C(=O)C3CC=CCC3C2=O)c1 (centres undefined),i,i,i,i,i
CCCCCc1cc(=O)oc2c(C(CCN3CCCC3)c3cc(OC)c(OC)c(OC)c3)c(OC)cc(OC)c12 (centres undefined),i,-5.35*,i,i,i
CCOc1cc(C(=O)NCC(=O)N2CCC3(CC2)NCCc2[nH]cnc23)cc(OCC)c1OCC,i,i,i,i,i
CC(C)(C)c1[nH]nc2c1C(c1ccncc1)C(C#N)=C(N)O2 (centres undefined),i,i,i,i,i
Cc1oc(-c2cccc(Cl)c2)nc1CN1CCCC(C(=O)NC(C)c2ccc3c(c2)OCCO3)C1 (centres undefined),-6.96*,i,i,i,i
O=C1Cc2ccccc2C(=O)N1CCc1ccccc1,i,-5.21*,i,i,i
COCCNC(=O)c1ccc(CN2CCC(Cc3ccccc3)CC2)cc1,i,i,i,i,i
CCn1c(CCc2ccccc2)nnc1SCC(N)=O,i,i,i,i,i
COc1ccc(C[C@H]2CN3C(=NC[C@H]3Cc3ccccc3)N2CCNC(=O)c2ccc(C)c(Br)c2)cc1,i,-5.09*,i,i,i
COc1ccccc1N1CCN(Cc2nc(-c3ccc(F)cc3)oc2C)CC1,i,i,i,i,i
O=C(O)c1ccc(/C=N/n2c(C3CCCCC3)n[nH]c2=S)cc1,i,i,i,i,i
CCOC(=O)C1=C(CN2CCN(C(=O)c3ccco3)CC2)NC(=O)NC1c1ccc(OC(C)C)cc1 (centres undefined),i,i,i,i,i
COc1ccc(NC(=O)C/C(C)=N/NC(=O)C(=O)NC2CCCCC2)c(OC)c1,i,i,i,i,9.21*
COc1cc(Cl)cc2c1Sc1ccccc1/C2=C/CCN(C)C,-7.08*,i,i,i,i
C=CCn1c(SCC(=O)Nc2ccc(OC)cc2)nc2c([nH]c3ccccc32)c1=O,i,i,i,i,i
COC1=C/C(=C/c2c(N)n3c(nc2=O)sc2cc(S(C)(=O)=O)ccc23)C=CC1=O,i,i,i,i,10.3*
COc1ccccc1OCCCOc1ccc(/C=C2\SC(=O)NC2=O)cc1OC,-7.73*,i,i,i,i
COCC(C)NC(=O)CSc1nc2ccccc2n1CCc1ccccc1 (centres undefined),i,i,i,27.9*,i
COc1ccc2c(c1)C(=O)N(c1ccc(C)cc1)C(=O)C2,i,-4.81*,i,i,i
COc1ccc(Cl)cc1NC(=O)CN(C)C(=O)c1ccc(N2CCCCC2)c([N+](=O)[O-])c1,i,i,i,i,i
